# From ChEMBL document CHEMBL3352613, “Crystal Structures and Structure-Activity Relationships of Imidazothiazole Derivatives as IDO1 Inhibitors” (ACS Med Chem Lett, 2014)
# Target: Indoleamine 2,3-dioxygenase 1 (Homo sapiens, UniProt P14902)
# Experiment: Inhibition of human IDO1 assessed as reduction in convertion of N-formylkynurenine to kynurenine incubated for 30 mins
# Procedure, shortened: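 IC50 values were taken as the mean of at least two independent assays.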
# Chain of Indoleamine 2,3-dioxygenase 1 (P14902 whole entry): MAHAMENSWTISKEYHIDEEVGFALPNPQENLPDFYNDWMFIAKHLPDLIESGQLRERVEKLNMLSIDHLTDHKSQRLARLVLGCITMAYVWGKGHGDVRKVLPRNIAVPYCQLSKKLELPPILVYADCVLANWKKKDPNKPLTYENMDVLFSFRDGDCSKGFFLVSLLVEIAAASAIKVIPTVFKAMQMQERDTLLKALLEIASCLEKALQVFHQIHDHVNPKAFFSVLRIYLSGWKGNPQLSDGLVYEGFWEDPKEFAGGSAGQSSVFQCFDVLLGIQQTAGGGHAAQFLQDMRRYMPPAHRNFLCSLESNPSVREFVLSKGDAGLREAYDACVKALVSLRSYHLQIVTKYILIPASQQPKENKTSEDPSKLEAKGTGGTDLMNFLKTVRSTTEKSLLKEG
row,Structure (SMILES),IC50
1,CCOC(=O)c1cnc2scc(-c3ccc(C)cc3)n12,18 µM
2,CCOC(=O)c1cnc2scc(-c3cccc(C)c3)n12,> 100 µM
3,CCOC(=O)c1cnc2scc(-c3ccccc3C)n12,> 100 µM
4,CCOC(=O)c1cnc2scc(-c3ccccc3)n12,> 100 µM
5,CCOC(=O)c1cnc2scc(C3=CCCCC3)n12,> 100 µM
6,CCOC(=O)c1cnc2scc(-c3ccc(CC)cc3)n12,24 µM
7,CCOC(=O)c1cnc2scc(-c3ccc(OC)cc3)n12,56 µM
8,CCOC(=O)c1cnc2scc(-c3ccc(Cl)cc3)n12,8.1 µM
9,CCOC(=O)c1cnc2scc(-c3ccc(Br)cc3)n12,5.5 µM
10,CCOC(=O)c1cnc2scc(Cc3ccccc3)n12,> 100 µM
11,CCOC(=O)c1cnc2sc3ccccc3n12,> 100 µM
12,Cc1ccc(-c2csc3ncc(C(=O)NCCc4ccccc4)n23)cc1,3.5 µM
13,Cc1ccc(-c2csc3ncc(C(=O)NCCc4cccc(Cl)c4)n23)cc1,1.9 µM
14,Cc1ccc(-c2csc3ncc(C(=O)NCCc4ccc5c(c4)OCO5)n23)cc1,3.6 µM
15,O=C(NCc1cnc2scc(-c3ccc(Br)cc3)n12)Nc1ccccc1,0.22 µM
16,O=C(NCc1ccccc1)NCc1cnc2scc(-c3ccc(Br)cc3)n12,0.75 µM
17,O=C(NCc1cnc2scc(-c3ccc(Br)cc3)n12)NC1CCCCC1,1.8 µM
18,O=C(NCc1cnc2scc(-c3ccc(Br)cc3)n12)Nc1ccc2c(c1)OCO2,0.12 µM
19,COc1cccc(NC(=O)NCc2cnc3scc(-c4ccc(Br)cc4)n23)c1,0.16 µM
20,COc1ccc(NC(=O)NCc2cnc3scc(-c4ccc(Br)cc4)n23)cc1,0.19 µM
21,N#Cc1ccc(NC(=O)NCc2cnc3scc(-c4ccc(Br)cc4)n23)cc1,0.077 µM
22,Cc1ccc(-c2csc3nnc(SCC(=O)Nc4ccc5c(c4)OCO5)n23)cc1,3 µM
23,Cc1ccc(-c2csc3ncc(C)n23)cc1,1.3 µM
